Shown are actives, neighbours in structure and some others; about 12% of the full set was active somewhere.
Rad51 HR inh: Rad51 (human) homologous recombination inhibition; hRad51 DNA strand exchange, fluorescence dequenching; inhibition, % at 10 µM; 0.085% of 200,000 active;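 active = inhibition above 40% at the single screening dose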
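material = hRad51 filaments on single-stranded DNA | timing = filaments 15 min 37 °C, then compound 30 min | signal = FRET fluorescence dequenching, excitation 485 nm, emission 520 nm | benchmarks = control wells and blank wells on each plate | evaluation = percent inhibition relative to plate controls and blanks | compound = 10 µM final, single point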
Lmaj promast: reduces viability of Leishmania major promastigotes | resazurin fluorescence viability | inhibition, % at 10 µM | 9% of 200,000 active;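 also: promastigotes grown with compound for 44 hours at 28 °C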
Wee1 degr inh: inhibitors of human Wee1 degradation; HeLa Luc-Wee1K328M stability, luciferase luminescence; 100% = proteasome inhibitor MG132 effect; reporter increase, % at 5 µM; 1.2% of 220,000 active; AID 1321;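 active = activation above the mean of all tested compounds plus 3 SD, set per screening run, cut at about 8.8% in these data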;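 also: cells exposed to compound for 20 h before luminescence read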
CHOP inhibitor: inhibitors of CHOP induction in ER stress response | AID 2732 | 3.8% of 220,000 active | CHO-K1 CHOP-promoter luciferase, tunicamycin-induced, 15-18 h | inhibition, % at 10 µM;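 active = compounds that reduced the stress-induced luciferase reporter signal by more than about 70% of percent inhibition, limit read from the data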
PKD1 inh: inhibitors of human PKD1 kinase | Q15139 | 0.056% of 200,000 active | PKD1 kinase fluorescence polarization assay | inhibition, % (test concentration not listed)
Target sequence (Q15139 whole entry, looked up): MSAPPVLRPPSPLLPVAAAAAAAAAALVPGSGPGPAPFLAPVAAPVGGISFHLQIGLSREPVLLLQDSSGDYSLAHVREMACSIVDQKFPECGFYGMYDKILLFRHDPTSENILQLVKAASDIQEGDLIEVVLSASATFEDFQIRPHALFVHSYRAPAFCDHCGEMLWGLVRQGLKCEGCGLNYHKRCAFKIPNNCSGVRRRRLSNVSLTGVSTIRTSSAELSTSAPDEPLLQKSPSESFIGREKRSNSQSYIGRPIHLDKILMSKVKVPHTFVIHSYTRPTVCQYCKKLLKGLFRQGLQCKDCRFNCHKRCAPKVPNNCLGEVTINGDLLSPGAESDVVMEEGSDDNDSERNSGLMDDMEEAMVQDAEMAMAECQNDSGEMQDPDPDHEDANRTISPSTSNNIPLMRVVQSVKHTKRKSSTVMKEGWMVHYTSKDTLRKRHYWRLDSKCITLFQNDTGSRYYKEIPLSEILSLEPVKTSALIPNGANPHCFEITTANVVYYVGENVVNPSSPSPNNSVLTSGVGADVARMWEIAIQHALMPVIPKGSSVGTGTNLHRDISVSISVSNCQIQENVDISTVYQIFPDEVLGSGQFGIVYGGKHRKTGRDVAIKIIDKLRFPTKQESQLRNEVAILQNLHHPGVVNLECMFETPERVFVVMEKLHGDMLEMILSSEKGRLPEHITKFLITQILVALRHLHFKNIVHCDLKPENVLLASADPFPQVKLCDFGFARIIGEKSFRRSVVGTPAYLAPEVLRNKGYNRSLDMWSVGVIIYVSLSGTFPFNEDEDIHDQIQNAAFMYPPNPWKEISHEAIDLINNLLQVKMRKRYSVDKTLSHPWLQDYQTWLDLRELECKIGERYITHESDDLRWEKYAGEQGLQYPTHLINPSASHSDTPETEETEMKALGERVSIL
Arbovirus anti: arbovirus infection inhibition; 0.37% of 200,000 active; inhibition, % at 10 µM; arbovirus infection cell-based antiviral screen; in the data active = inhibition above about 30%
Wee1 degr conf: human Wee1 degradation inhibition, confirmation; shares compounds with Wee1 degr inh; HeLa Luc-Wee1K328M degradation, luminescence; vehicle 0%, proteasome-blocked wells 100%; activation, % at 5 µM; 4% of 1,100 active; AID 1410; in the data active = activation above about 8.9%
Large screens that a line does not name were inactive (follow-up assays come after a bar, where shown). Rule as the data show it, unless noted: active = inhibition above about 50%; inactive = the rest.

CCC(c1nnnn1Cc1ccc2c(c1)OCO2)N1CCN(c2ccc(F)cc2)CC1 (stereo unspecified)	none (no result: Rad51 HR inh)
COc1ccc(C(=O)Nc2cccc(C(=O)NCc3ccccc3)c2)cc1	none (no result: Rad51 HR inh)
O=C(CCN1CCN(c2ccccc2)CC1)N/N=C/c1ccc(O)c(O)c1O	none (no result: Rad51 HR inh)
CCS(=O)(=O)N1Cc2ccccc2CC1C(=O)Nc1ccc(F)cc1 (stereo unspecified)	Wee1 degr inh 15 (no result: Lmaj promast, PKD1 inh, Arbovirus anti) | Wee1 degr conf inactive
OC(COc1ccccc1)CN1CCOCC1 (stereo unspecified)	none
Cn1cc(Br)c(C(=O)NC2C3CC4CC(C3)CC2C4)n1 (stereo unspecified)	Wee1 degr inh 12.1 | Wee1 degr conf inactive
CCOC(=O)Cn1c(=NC(=O)CSC(C)=O)sc2ccccc21	Wee1 degr inh 16.3 | Wee1 degr conf inactive
O=C(Oc1ccccc1)c1cc2ccccc2o1	none
CC1CC(C)CN(C(=O)Nc2ccccc2F)C1 (stereo unspecified)	Wee1 degr inh 18.9 (no result: Rad51 HR inh, Lmaj promast, PKD1 inh, Arbovirus anti) | Wee1 degr conf inactive
Cc1cc(C)nc(NC(=O)c2ccc(COc3ccccc3Cl)cc2)c1	Wee1 degr inh 14.0 | Wee1 degr conf inactive
CC(=O)Nc1ccc(S(=O)(=O)NCc2ccncc2)cc1	Wee1 degr inh 11.8 | Wee1 degr conf inactive
O=C(O)c1cc(-c2ccc(O)cc2)on1	none
COc1cc(/C=N/Nc2nc(=O)[nH]nc2C)ccc1O	Wee1 degr inh 17.3 (no result: Rad51 HR inh, Lmaj promast, PKD1 inh, Arbovirus anti) | Wee1 degr conf inactive
O=C(Nc1ccc(Cl)cc1)NC1CCCCC1	Wee1 degr inh 11 | Wee1 degr conf inactive
Cc1nsc(Nc2ccc([N+](=O)[O-])cc2)c1C#N	none
Cc1ccc(NC(=O)Cn2nnc(-c3ccccc3NC(=O)c3cccs3)n2)cc1	Wee1 degr inh 13.6 (no result: CHOP inhibitor) | Wee1 degr conf inactive
NNC(=O)CNc1ccccc1Cl	Wee1 degr inh 11.2 | Wee1 degr conf inactive
COc1cc(NC(=O)Cn2ccsc2=N)cc(OC)c1	Wee1 degr inh 13.0 (no result: Lmaj promast, PKD1 inh, Arbovirus anti) | Wee1 degr conf inactive
CCOc1ccccc1NC1=C(Cl)C(=O)N(c2ccccc2)C1=O	none
COc1ccc2[nH]c(CN3CCN(C(C)C)C(CCO)C3)c(C)c2c1 (stereo unspecified)	Wee1 degr inh 19.8 | Wee1 degr conf inactive
O=C1Nc2ccccc2N(O)N1c1cc(-c2ccc(Cl)cc2)[nH]n1	none
CN1CCN(C(=O)C2CC(c3c(F)cccc3Cl)=NO2)CC1 (stereo unspecified)	Wee1 degr inh 12.9 | Wee1 degr conf inactive
CN1CCOC(=O)/C1=N/Nc1cc(Cl)ccc1Cl	none (no result: Rad51 HR inh)
C/C(=N\NC(=O)c1ccccc1)c1ccc(-n2ccnc2)cc1	none
NC(=O)c1cccc(C(N)=O)n1	none
COc1cccc(/C=N/NC(=O)Cn2cnc3c2c(=O)n(C)c(=O)n3C)c1OC	none (no result: Lmaj promast, PKD1 inh, Arbovirus anti)
N#C/C(=C\c1ccc(OC(F)F)cc1)C(=O)N1CCCCC1	Wee1 degr inh 14.8 (no result: Lmaj promast, PKD1 inh, Arbovirus anti) | Wee1 degr conf inactive
NNC(=O)Cn1c(COc2ccc(Cl)cc2)nc2ccccc21	none
COC(CNC(=O)C1CCCN(S(=O)(=O)c2c(C)noc2/C=C/c2cccs2)C1)OC (stereo unspecified)	none
COc1ccc(Cn2ccnc2)cc1[N+](=O)[O-]	none
NCCNc1cc(N2CCCC2)ccc1[N+](=O)[O-]	none
O=C(NCCc1c[nH]c2ccccc12)C(=O)NCC1OCCCN1S(=O)(=O)c1cc(F)ccc1F (stereo unspecified)	none
COc1ccccc1C(=O)NN=C1CCN(Cc2ccccc2)CC1	none
O=C(/C=C/c1ccco1)NC(=S)Nc1cccc(-c2nc3ccccc3s2)c1	Wee1 degr inh 13.5 (no result: CHOP inhibitor, Arbovirus anti) | Wee1 degr conf inactive
COC(=O)CNC(=O)c1ccc(F)cc1	none (no result: Lmaj promast, PKD1 inh, Arbovirus anti)
COc1ccccc1OCC(=O)Nc1ccc(N2CCCCC2)cc1	Wee1 degr inh 11 | Wee1 degr conf inactive
Cc1csc2sc(-c3ccnc(SCC(=O)NCc4ccccc4)n3)c(C)c12	Wee1 degr inh 14.0 (no result: Lmaj promast, PKD1 inh, Arbovirus anti) | Wee1 degr conf 21.5
O=C(c1ccccc1C(=O)N(c1ccccc1)c1ccccc1)N1CCCCC1	none (no result: Rad51 HR inh)

Screening results: PubChem, several laboratories
